For test [1], the target named is T1, Kinesin-like protein KIFC1 (Homo sapiens) (UniProt Q9BW19).
T1 sequence (whole entry): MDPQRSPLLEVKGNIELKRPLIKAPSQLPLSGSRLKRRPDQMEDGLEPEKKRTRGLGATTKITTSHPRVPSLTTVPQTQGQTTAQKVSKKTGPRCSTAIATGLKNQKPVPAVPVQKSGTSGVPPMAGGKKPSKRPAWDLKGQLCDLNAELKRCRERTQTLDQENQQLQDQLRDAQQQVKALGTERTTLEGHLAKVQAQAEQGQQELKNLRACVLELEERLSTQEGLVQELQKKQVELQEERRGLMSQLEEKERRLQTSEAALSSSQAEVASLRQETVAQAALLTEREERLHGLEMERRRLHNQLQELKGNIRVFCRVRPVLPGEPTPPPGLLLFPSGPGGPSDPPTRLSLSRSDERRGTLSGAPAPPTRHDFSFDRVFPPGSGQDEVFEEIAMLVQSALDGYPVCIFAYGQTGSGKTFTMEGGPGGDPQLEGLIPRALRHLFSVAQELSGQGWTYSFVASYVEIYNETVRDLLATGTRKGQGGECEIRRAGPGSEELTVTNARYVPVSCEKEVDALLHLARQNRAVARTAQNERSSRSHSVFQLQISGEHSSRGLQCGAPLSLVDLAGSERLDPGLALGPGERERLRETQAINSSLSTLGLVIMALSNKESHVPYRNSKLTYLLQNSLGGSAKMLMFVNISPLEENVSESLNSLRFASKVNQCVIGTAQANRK
Kind of test: Inhibition of N-terminal His-tagged full length recombinant human HSET assessed as inhibition of microtubule-stimulated ATPase activity incubated for 10 mins in presence of ultra-ATP by ADP-Glo kinase assay relative to control. Background: ADP-Glo turns the ADP formed in a reaction into a luminescent signal.

Test [2] has as its target T2, Kinesin-like protein KIFC1 (Homo sapiens, UniProt Q9BW19).
T2 sequence (Q9BW19 whole entry): T1 sequence (whole entry)
As to the kind of experiment: Displacement of FP-Probe from N-terminal His-tagged full length recombinant human HSET incubated for 2 hrs by fluorescence polarization based competitive binding assay. In a few lines: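 Competitive FP assay with 400 nM full-length human N-His HSET and 2.5 nM sulfoCy5 probe in 20 mM HEPES pH 7.5, 200 mM NaCl, 10 mM MgCl2, 1 mM TCEP, 0.1 mM Triton X-100, 5% glycerol. 11-point compound series from 100 to 0.001 μM final.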
(Polarisation of emitted light reports the rotation of a fluorescent probe.)

In test [3] the target is T2, Kinesin-like protein KIFC1. Kind of test: Binding affinity to N-terminal His-tagged full length recombinant human HSET assessed as dissociation constant incubated for 3 hrs in presence of 7 ug/ml of microtubules by fluorescence polarization assay. The procedure, abridged: (§1)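 Full-length human N-His HSET titrated from 2000 to 0.5 nM. Preincubated 10 min with paclitaxel-stabilized preformed microtubules or reconstitution buffer, then added to 2.5 nM sulfoCy5 probe. Buffer: 20 mM HEPES pH 7.5, 200 mM NaCl, 10 mM MgCl2, 1 mM TCEP, 0.1 mM Triton X-100, 5% glycerol.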

Test [4] concerns the target T2, Kinesin-like protein KIFC1. As to the kind of experiment: Binding affinity to N-terminal His-tagged full length recombinant human HSET assessed as dissociation constant incubated for 3 hrs in presence of 70 ug/ml of microtubules by fluorescence polarization assay. In a few lines: as §1
Test [5] addresses T1, Kinesin-like protein KIFC1 (Homo sapiens). Kind of test: Displacement of CCT369834 probe from HSET in human DLD-1 cells assessed as decrease in localization of CCT369834 probe at 0.1 to 10 uM incubated for 45 mins by TZ-Cy5 staining immunofluorescence analysis. The format is cell-based. Particulars: dose 0.1-10 µM. In a few lines:
(§2)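 Target engagement in DLD1 4N cells, with HSET-knockout DLD1 as negative control. Cells pretreated 2 h with 8 μM pro-TAME, then given 3 μM TCO probe alone or with competitor plus 8 μM MG-132 in 1% FBS medium for 45 min. Washed, PFA-fixed, then 400 nM tetrazine-Cy5 for 10 min. Stained for pericentrin, KIFC1 and DAPI, followed by confocal 3D segmentation of mitotic poles. Cy5/KIFC1 pole intensity ratio, with KO signal subtracted, normalized to probe-alone control; n > 100 cells per replicate, two replicates per concentration.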

Test [6] shares this target. Kind of test: Displacement of CCT369834 probe from HSET in human DLD-1 cells assessed as decrease in localization of CCT369834 probe at 0.1 to 10 uM incubated for 45 mins by DAPI staining immunofluorescence analysis. Format: cell-based. Particulars: dose 0.1-10 µM. The procedure, abridged:
as §2

The target is the same in test [7]. Kind of test: Displacement of CCT369834 probe from HSET in human DLD-1 cells assessed as decrease in localization of CCT369834 probe at 0.1 to 10 uM incubated for 45 mins by Alexa-488 fluorophore staining immunofluorescence analysis. Format: cell-based. Particulars: dose 0.1-10 µM. In a few lines:
as §2

The target is the same in test [8]. Kind of test: Binding affinity to HSET in human DLD-1 with HSET knockout assessed as fold increase in signal at 3 uM incubated for 45 mins by Alexa-488 fluorophore staining immunofluorescence analysis. The format is cell-based. In a few lines: (§3)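 DLD1 4N cells and CRISPR HSET-knockout DLD1 cells pretreated 2 h with 8 μM pro-TAME, then 45 min with 3 μM TCO click probe plus 8 μM MG-132 in DMEM/1% FBS. After washes, fixed in 4% PFA and reacted with 400 nM tetrazine-Cy5 for 10 min at room temperature. Stained for pericentrin, KIFC1 (Alexa-488) and DAPI; confocal 40× imaging; signal expressed relative to tetrazine-Cy5 alone.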

For test [9] the target is unchanged. As to the kind of experiment: Binding affinity to HSET in human DLD-1 assessed as fold increase in signal at 3 uM incubated for 45 mins by Alexa-488 fluorophore staining immunofluorescence analysis. Format: cell-based. In a few lines: as §3

Molecules are shown by their SMILES.

Turning to `CCOC(=O)c1sc(NC(=O)CCNC(=O)c2ccccc2)nc1C`, the inhibition in test [1] is 47%.

For `CCOC(=O)c1sc(NC(=O)CCNC(=O)c2cccc(-c3noc(C)n3)c2)nc1C`, the IC50 in test [2] came to 109 nM. Turning to `CCOC(=O)c1sc(NC(=O)CCNC(=O)C2CCCC(C)C2)nc1C` (stereo not given), the inhibition in test [1] stood at 47%. In the case of `CCCOC(=O)c1sc(NC(=O)C[C@H](CCCNC(=O)CCCCC[N+]2=C(/C=C/C=C/C=C3/N(C)c4ccc(S(=O)(=O)O)cc4C3(C)C)C(C)(C)c3cc(S(=O)(=O)O)ccc32)NC(=O)c2cccc(-c3noc(C)n3)c2)nc1C`, the Kd in test [3] was 315 nM; in test [4], 332 nM. For the compound `CCCOC(=O)c1sc(NC(=O)C[C@H](CCCN(C)C)NC(=O)c2cccc(-c3noc(C)n3)c2)nc1C`, the Activity entry in [5], in test [6] and in test [7] was “Dose-Dependent Effect” in each case. Turning to `CCCOC(=O)c1sc(NC(=O)C[C@H](CCCN(C)CC#CCNC(=O)O[C@@H]2CC/C=C/CCC2)NC(=O)c2cccc(-c3noc(C)n3)c2)nc1C`, the fold change (FC) in test [8] turned out to be 7; in [9] it was 14.

The inhibition is the share of the control response that was lost under treatment. The IC50 is the concentration needed to halve the response being measured. One may read the Kd as the constant that tells how readily two partners part at equilibrium.

(Values after ChEMBL document CHEMBL5380804, “Discovery of 2-(3-Benzamidopropanamido)thiazole-5-carboxylate Inhibitors of the Kinesin HSET (KIFC1) and the Development of Cellular Target Engagement Probes” (J Med Chem, 2023).)
